Experimental data: ChEMBL document CHEMBL1152285 (Bioorg Med Chem Lett, 2008)
Activity calls are given as the source filed them. The calls are words filed in the database; no cut-off is given here.

How the values were obtained:
Histone deacetylase 1 = Histone deacetylase 1 (Homo sapiens, UniProt Q13547); test: Inhibition of HDAC1 purified from HEK293 cells by Western blot; format: cell-free
[1] = Inhibition of histidine-tagged HDAC4 wild type catalytic domain purified from Escherichia coli after 10 mins
How it was run: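 His-tagged HDAC4 catalytic domain (653-1084) expressed in E. coli. Trifluoroacetamide substrate then added for 1 h at 37 °C. Stopped with developer/TSA; fluorescence read at ex 360/em 460. IC50 values are means of >2 experiments.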

[2] = target: T1, Histone deacetylase (Homo sapiens) (UniProt Q13547+O15379+Q9UBN7+Q92769+Q9UQL6+Q8WUI4+Q9BY41+Q96DB2+P56524+Q9UKV0+Q969S8); test: Inhibition of HDAC in human HCT116 cells assessed as alpha-tubulin deacetylation up to 10 uM after 24 hrs; format: cell-based; details: HCT-116
How it was run: (§1)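 HCT116 cells treated 24 h. Alpha-tubulin acetylation measured, with the signal from 10 µM SAHA taken as 100% activation. Values are means of >2 experiments.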

[3] = target: T2, Protein deacetylase HDAC6 (Homo sapiens, UniProt Q9UBN7); test: Inhibition of HDAC6 purified from HEK293 cells by Western blot; format: cell-free
T2 sequence (Q9UBN7 whole entry): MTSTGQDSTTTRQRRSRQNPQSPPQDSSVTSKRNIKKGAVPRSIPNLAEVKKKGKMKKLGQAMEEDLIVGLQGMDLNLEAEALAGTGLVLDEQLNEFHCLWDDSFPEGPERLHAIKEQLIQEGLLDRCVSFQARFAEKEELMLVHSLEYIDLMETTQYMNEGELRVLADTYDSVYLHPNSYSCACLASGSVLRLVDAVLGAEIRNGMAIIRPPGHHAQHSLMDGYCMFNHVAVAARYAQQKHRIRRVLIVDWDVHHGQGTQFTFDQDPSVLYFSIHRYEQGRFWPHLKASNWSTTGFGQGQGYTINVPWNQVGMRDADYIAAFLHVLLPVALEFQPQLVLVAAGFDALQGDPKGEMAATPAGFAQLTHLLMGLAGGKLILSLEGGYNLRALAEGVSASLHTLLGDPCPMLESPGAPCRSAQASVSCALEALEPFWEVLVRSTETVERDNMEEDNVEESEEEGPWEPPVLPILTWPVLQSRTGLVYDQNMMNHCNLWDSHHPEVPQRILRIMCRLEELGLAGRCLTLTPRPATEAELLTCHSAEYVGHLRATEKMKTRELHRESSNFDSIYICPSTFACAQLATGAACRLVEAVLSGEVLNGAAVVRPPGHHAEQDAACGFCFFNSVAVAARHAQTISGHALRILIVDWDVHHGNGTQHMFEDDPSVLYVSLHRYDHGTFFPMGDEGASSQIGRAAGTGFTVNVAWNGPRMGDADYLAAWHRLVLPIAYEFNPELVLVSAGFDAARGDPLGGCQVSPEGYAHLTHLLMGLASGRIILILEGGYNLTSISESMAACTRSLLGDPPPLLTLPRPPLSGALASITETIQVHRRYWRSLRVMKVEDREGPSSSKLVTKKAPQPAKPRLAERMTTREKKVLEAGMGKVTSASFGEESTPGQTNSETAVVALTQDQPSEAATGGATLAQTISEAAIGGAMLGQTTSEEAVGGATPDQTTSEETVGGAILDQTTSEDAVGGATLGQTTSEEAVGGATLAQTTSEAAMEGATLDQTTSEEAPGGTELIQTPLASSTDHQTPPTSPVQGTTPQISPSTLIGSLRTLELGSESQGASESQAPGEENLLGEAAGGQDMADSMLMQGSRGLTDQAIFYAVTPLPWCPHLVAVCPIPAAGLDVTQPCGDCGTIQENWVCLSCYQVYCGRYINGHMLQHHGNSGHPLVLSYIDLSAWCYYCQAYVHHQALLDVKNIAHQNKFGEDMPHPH

[4] = Stability in human HCT116 cells S9 fraction by LCMS/MS in presence of NADPH; format: ADME, subcellular
How it was run: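 S9 at 1 mg/ml with 1 mM NADPH plus a regenerating system, 37 °C with low shaking. Stopped with 1N HCl, centrifuged, supernatant diluted with acetonitrile containing internal standard, analysed by LCMS/MS.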

Cytochrome P450 2C9 [5] = target: T3, Cytochrome P450 2C9 (Homo sapiens, UniProt P11712); test: Inhibition of CYP2C9 in human liver microsomes; format: ADME, Microsome
How it was run: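 Human liver microsomes. Read-out is tritium released as tritiated water on CYP2C9-mediated 4'-hydroxylation of diclofenac tritiated at the 4' position. IC50 values are means of >2 experiments.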

Cytochrome P450 2C9 [6] = target: T3, Cytochrome P450 2C9; test: Inhibition of CYP2C9 in human hepatocytes; format: ADME, cell-based, Hepatocyte
How it was run: (§2)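 Human hepatocytes. Read-out is CYP2C9-mediated 4'-hydroxylation of 4'-tritiated diclofenac, measured as tritiated water. Run without serum and with 10% FBS added. IC50 values are means of >2 experiments.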

[7] = target: T1, Histone deacetylase (Homo sapiens); test: Inhibition of HDAC in human HCT116 cells assessed as alpha-tubulin deacetylation at 50 uM after 24 hrs relative to 10 uM SAHA; format: cell-based; details: HCT-116; how it was run: as §1
Cytochrome P450 2C9 [8] = target: T3, Cytochrome P450 2C9; test: Inhibition of CYP2C9 in human hepatocytes in presence of 10% fetal bovine serum; format: ADME, cell-based, Hepatocyte; how it was run: as §2
Hepatocyte = test: Toxicity in human hepatocytes by MTS assay; format: cell-based
Histone deacetylase 3 = Histone deacetylase 3 (Homo sapiens, UniProt O15379); test: Inhibition of HDAC3 purified from HEK293 cells by Western blot; format: cell-free
[9] = Stability in human HCT116 cells by LCMS/MS in presence of 10% fetal bovine serum; format: ADME, cell-based, HCT-116
How it was run: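 Compounds at 1 and 5 µM incubated with HCT116 cells in medium with 10% FBS for up to 24 h. Aliquots taken over time and analysed by LCMS/MS. A cell-free medium control was run. Half-life was derived.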

[10] = Toxicity in human […] by MTS assay
[11] = target: T1, Histone deacetylase (Homo sapiens); test: Inhibition of HDAC in human HCT116 cells assessed as histone H3 deacetylation up to 10 uM; format: cell-based; details: HCT-116
[12] = target: T1, Histone deacetylase (Homo sapiens); details: HCT-116, 50 uM
Histone deacetylase [13] = test: Inhibition of HDAC in human HCT116 cells assessed as alpha-tubulin deacetylation; format: cell-based; details: hct-116; how it was run: as §1
Histone deacetylase [14] = test: Inhibition of HDAC in human HCT116 cells assessed as histone H3 deacetylation; format: cell-based; details: hct-116
[15] = target: T1, Histone deacetylase (Homo sapiens); details: HCT-116, 25 uM

Chain of Histone deacetylase 3 (O15379 whole entry): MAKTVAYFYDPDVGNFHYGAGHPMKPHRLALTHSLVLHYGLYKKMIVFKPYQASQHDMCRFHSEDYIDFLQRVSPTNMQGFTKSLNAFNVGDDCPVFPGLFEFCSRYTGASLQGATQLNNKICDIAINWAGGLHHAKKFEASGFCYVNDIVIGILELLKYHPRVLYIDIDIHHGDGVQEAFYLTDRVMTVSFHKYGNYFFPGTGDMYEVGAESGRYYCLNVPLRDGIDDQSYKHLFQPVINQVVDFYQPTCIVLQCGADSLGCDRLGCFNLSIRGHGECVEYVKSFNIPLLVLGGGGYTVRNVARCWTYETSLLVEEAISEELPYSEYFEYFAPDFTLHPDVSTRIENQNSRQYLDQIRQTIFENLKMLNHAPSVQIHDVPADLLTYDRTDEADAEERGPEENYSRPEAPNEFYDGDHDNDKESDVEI
T3 sequence (P11712 whole entry): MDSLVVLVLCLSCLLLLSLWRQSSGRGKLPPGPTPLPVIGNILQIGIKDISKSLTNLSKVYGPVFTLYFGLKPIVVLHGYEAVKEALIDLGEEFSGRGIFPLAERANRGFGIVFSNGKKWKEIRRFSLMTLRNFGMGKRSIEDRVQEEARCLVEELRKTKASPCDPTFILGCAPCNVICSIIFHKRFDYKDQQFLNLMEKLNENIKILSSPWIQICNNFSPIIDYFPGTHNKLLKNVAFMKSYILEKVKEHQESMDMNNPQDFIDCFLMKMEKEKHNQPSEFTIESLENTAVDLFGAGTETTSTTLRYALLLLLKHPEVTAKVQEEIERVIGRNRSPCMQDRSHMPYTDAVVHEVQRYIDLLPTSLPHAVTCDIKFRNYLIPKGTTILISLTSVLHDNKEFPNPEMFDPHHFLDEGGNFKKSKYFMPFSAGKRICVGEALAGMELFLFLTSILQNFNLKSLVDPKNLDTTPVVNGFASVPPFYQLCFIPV
Chain of Histone deacetylase 1 (Q13547 whole entry, the tested form may be a part): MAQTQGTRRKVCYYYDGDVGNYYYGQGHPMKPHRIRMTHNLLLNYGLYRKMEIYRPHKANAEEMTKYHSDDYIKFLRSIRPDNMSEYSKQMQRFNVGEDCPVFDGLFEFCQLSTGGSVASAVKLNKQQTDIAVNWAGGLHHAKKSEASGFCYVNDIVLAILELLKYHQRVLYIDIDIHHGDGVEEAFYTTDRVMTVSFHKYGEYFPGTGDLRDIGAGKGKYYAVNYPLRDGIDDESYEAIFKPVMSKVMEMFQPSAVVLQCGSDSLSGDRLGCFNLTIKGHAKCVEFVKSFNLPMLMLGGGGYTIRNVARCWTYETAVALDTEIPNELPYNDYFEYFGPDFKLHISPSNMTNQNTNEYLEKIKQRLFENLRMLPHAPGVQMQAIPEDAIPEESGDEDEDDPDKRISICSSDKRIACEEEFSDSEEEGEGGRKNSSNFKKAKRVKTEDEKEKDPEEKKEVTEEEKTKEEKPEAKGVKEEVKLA

In the case of O=C(NCc1ccccc1Cl)c1ccc(C(=O)C(F)(F)F)s1, the IC50 (Histone deacetylase 1) is reported as 550 nM, the IC50 [1] is reported as 100 nM and the Activity [2] is reported as “inactive”. It also gave an IC50 [3] of 190 nM and a half-life [4] of 0.25 h.

Molecule COc1cccc(N2CCN(C(=O)c3ccc(C(=O)C(F)(F)F)s3)CC2)c1 has an IC50 (Cytochrome P450 2C9 [5]) of 5000 nM, an IC50 (Cytochrome P450 2C9 [6]) of 8000 nM and an inhibition [7] of 50%. The IC50 (Cytochrome P450 2C9 [8]) was 8000 nM, the IC50 [1] was 480 nM and the Activity (Hepatocyte) was “Non-toxic”. It also gave an IC50 [3] of 170 nM.

In the case of O=C(NCC1CCCCC1)c1ccc(C(=O)C(F)(F)F)cn1, the IC50 [3] is reported as 3320 nM and the half-life [4] is reported as > 2 h.

In the case of O=C(c1ncc(C(=O)C(F)(F)F)s1)N1CCc2ccccc21, the IC50 (Histone deacetylase 1) is reported as 1600 nM, the IC50 [1] is reported as 13 nM and the Activity [2] is reported as “inactive”. It also gave an IC50 [3] of 410 nM and a half-life [4] of 0.333 h.

CN(Cc1ccccc1)C(=O)c1ccc(C(=O)C(F)(F)F)s1 gave an IC50 (Histone deacetylase 1) of 890 nM, an IC50 (Histone deacetylase 3) of 560 nM and an IC50 [1] of 510 nM.

Molecule C[C@H](NC(=O)c1ccc(C(=O)C(F)(F)F)s1)c1ccccc1 has an IC50 (Histone deacetylase 1) of 5000 nM, an IC50 [1] of 170 nM and an IC50 [3] of 150 nM.

Work on COc1ccc(Cl)cc1N1CCN(C(=O)c2ccc(C(=O)C(F)(F)F)s2)CC1 yielded an IC50 (Cytochrome P450 2C9 [5]) of 1800 nM, an IC50 (Histone deacetylase 1) of 4400 nM and an IC50 (Cytochrome P450 2C9 [6]) of 1800 nM. For the same molecule, the IC50 (Histone deacetylase 3) was > 10000 nM, the half-life [9] was 2 h and the IC50 [1] was 530 nM. For the same molecule, the Activity [2] was “inactive”, the Activity (Hepatocyte) was “Non-toxic” and the IC50 [3] was 175 nM. The Activity [10] was “Non-toxic” and the Activity [11] was “inactive”.

Molecule CN(Cc1ccc2nccnc2c1)C(=O)c1ccc(C(=O)C(F)(F)F)s1 has a half-life [9] of 3.5 h, an IC50 [1] of 100 nM and an inhibition [12] of 40%. It also gave a half-life [4] of 0.333 h and an EC50 (Histone deacetylase [13]) of 12000 nM.

Molecule CC(NC(=O)c1ccc(C(=O)C(F)(F)F)s1)c1ccncc1 (stereo not drawn) has an IC50 (Cytochrome P450 2C9 [5]) of 13000 nM, an IC50 (Histone deacetylase 1) of 1600 nM and an IC50 (Cytochrome P450 2C9 [6]) of 10000 nM. The IC50 (Cytochrome P450 2C9 [8]) was 3000 nM, the IC50 (Histone deacetylase 3) was 1500 nM and the half-life [9] was 5 h. The IC50 [1] was 90 nM, the Activity (Hepatocyte) was “Non-toxic” and the IC50 [3] was 260 nM. For the same molecule, the EC50 (Histone deacetylase [13]) was 10000 nM and the EC50 (Histone deacetylase [14]) was > 35000 nM.

With O=C(c1ccc(C(=O)C(F)(F)F)s1)N1CCn2c(-c3ccccc3)cnc2C1 the IC50 (Histone deacetylase 1) was 4700 nM, the IC50 (Histone deacetylase 3) was > 5000 nM and the IC50 [1] was 300 nM.

Work on O=C(c1ccc(C(=O)C(F)(F)F)s1)N1CCc2ccccc21 yielded an IC50 (Histone deacetylase 1) of 1300 nM, an IC50 (Histone deacetylase 3) of 1400 nM and an IC50 [1] of 150 nM. It also gave an IC50 [3] of 130 nM.

With Cc1noc(-c2ccc(C(=O)C(F)(F)F)s2)n1 the IC50 [1] was 75 nM, the half-life [4] was > 2 h and the EC50 (Histone deacetylase [13]) was 6500 nM.

In the case of O=C(c1ccc(C(=O)C(F)(F)F)[nH]1)N1CCc2ccccc21, the IC50 [3] is reported as 580 nM and the half-life [4] is reported as 0.25 h.

In the case of CC(NC(=O)c1ccc(C(=O)C(F)(F)F)s1)c1cccc2ccccc12 (stereo not drawn), the inhibition [15] is reported as 50%, the IC50 (Cytochrome P450 2C9 [5]) is reported as 1400 nM and the IC50 (Histone deacetylase 1) is reported as 830 nM. It also gave an IC50 (Cytochrome P450 2C9 [6]) of 11000 nM, an IC50 (Cytochrome P450 2C9 [8]) of 17000 nM and an IC50 (Histone deacetylase 3) of 840 nM. For the same molecule, the half-life [9] was 3 h, the IC50 [1] was 170 nM and the Activity (Hepatocyte) was “Non-toxic”. For the same molecule, the IC50 [3] was 360 nM.

Molecule O=C(c1ccc(C(=O)C(F)(F)F)s1)N1CCC(c2nnc(-c3ccccc3)o2)CC1 has an IC50 (Cytochrome P450 2C9 [5]) of 8000 nM, an IC50 (Histone deacetylase 1) of 1300 nM and an IC50 (Cytochrome P450 2C9 [6]) of 8000 nM. The IC50 (Cytochrome P450 2C9 [8]) was 5000 nM, the IC50 (Histone deacetylase 3) was 2800 nM and the half-life [9] was 2 h. For the same molecule, the IC50 [1] was 70 nM, the Activity (Hepatocyte) was “Non-toxic” and the IC50 [3] was 160 nM.
